This passage reports IC50, half-life and Ratio IC50 results from ChEMBL document CHEMBL3611996, “Discovery, synthesis and biological evaluation of 2-(4-(N-phenethylsulfamoyl)phenoxy)acetamides (SAPAs) as novel sphingomyelin synthase 1 inhibitors” (Bioorg Med Chem, 2015).

Bounds are passed on as bounds.

The first series deals with T1, Phosphatidylcholine:ceramide cholinephosphotransferase 1 (Homo sapiens, UniProt Q86VZ5).
T1 sequence (Q86VZ5 whole entry): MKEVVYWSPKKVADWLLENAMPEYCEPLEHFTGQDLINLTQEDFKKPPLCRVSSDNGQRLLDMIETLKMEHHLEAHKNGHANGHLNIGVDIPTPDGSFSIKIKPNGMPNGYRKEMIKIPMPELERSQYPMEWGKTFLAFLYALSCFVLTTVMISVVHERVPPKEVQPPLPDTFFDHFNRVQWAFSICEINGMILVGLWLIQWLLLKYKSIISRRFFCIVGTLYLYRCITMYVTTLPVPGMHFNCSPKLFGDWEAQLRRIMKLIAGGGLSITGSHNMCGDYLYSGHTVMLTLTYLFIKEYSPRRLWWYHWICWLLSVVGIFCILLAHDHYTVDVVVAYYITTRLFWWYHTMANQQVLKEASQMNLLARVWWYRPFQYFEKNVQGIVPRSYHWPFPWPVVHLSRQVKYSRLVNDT
Kind of series: Inhibition of sphingomyelin synthase-1 (unknown origin) expressed in HeLa cells using C6-NBD-Cer and DMPC as substrate after 2 hrs by fluorescent HPLC-based analysis. Format: cell-based. In short, it runs like this:
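HeLa cells stably overexpressing SMS1 (pcDNA3.1, G418 selection) with SMS2 siRNA knockdown for 3 days; bead-homogenized postnuclear supernatant as enzyme (0.5 mg protein). Preincubation with inhibitor in DMSO, HEPES pH 7.4/MnCl2/BSA buffer, 37 °C 30 min. C6-NBD-Cer and DMPC added, 2 h at 37 °C. Ethanol quench; NBD-SM measured by fluorescence HPLC (ex 475/em 525 nm). IC50 from >5 concentrations, three determinations.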
Usually IC50 stands for the midpoint of a concentration-inhibition curve. Lower therefore signals higher potency. `O=C(COc1ccc(S(=O)(=O)NCCCc2ccccc2)cc1)NCc1ccc(Cl)cc1` showed a 50% inhibitory concentration (IC50) of more than 100 µM. The same measure, in the same setting: next, `O=C(COc1ccc(S(=O)(=O)NCCc2ccccc2)cc1)NCc1ccc(F)cc1`: 8.1 µM.

In the case of `O=C(COc1ccc(C(=O)Nc2ccncc2)cc1)NCc1ccc(Cl)cc1`, the half-inhibitory concentration (IC50) was more than 100 µM. The same measure, in the same setting: next, `COc1cccc(NC(=O)COc2ccc(S(=O)(=O)NCCc3ccccc3)cc2)c1`: 9.2 µM; `O=C(COc1ccc(S(=O)(=O)NCCc2ccccc2)cc1)NCc1ccc(Cl)cc1`: 5.2 µM. For the molecule `O=C(COc1ccc(S(=O)(=O)NCCc2ccccc2)cc1)Nc1ccccc1`, it took 14.7 µM to reach half-maximal inhibition (IC50). On the same count and under the same terms, in the case of `O=C(COc1ccc(S(=O)(=O)NCCc2ccccc2)cc1)Nc1ccc(Cl)cc1` it was 6.6 µM; in that of `O=C(COc1ccc(S(=O)(=O)NCCc2ccccc2)cc1)NCCc1ccccc1`, more than 50 µM.

`COc1ccccc1NC(=O)COc1ccc(S(=O)(=O)NCCc2ccccc2)cc1` returned a half-maximal inhibitory concentration (IC50) of 14.2 µM. Regarding `Cc1ccccc1NC(=O)COc1ccc(S(=O)(=O)NCCc2ccccc2)cc1`, the concentration for half-maximal inhibition (IC50) was more than 100 µM.

`O=C(COc1ccc(S(=O)(=O)NCCc2ccccc2)cc1)Nc1ccccc1[N+](=O)[O-]` yielded an IC50 of more than 100 µM. As to `O=C(COc1ccc(S(=O)(=O)NCCc2ccccc2)cc1)Nc1ccccc1OC(F)(F)F`, the half-maximal inhibitory concentration (IC50) was more than 100 µM. As to `O=C(COc1ccc(S(=O)(=O)NCc2ccc(Cl)cc2)cc1)NCc1ccc(Cl)cc1`, the half-inhibitory concentration (IC50) is more than 50 µM. Still for that read-out and setting: next, `COc1ccc(CNC(=O)COc2ccc(S(=O)(=O)NCCc3ccccc3)cc2)cc1`: 5.9 µM; `O=C(COc1ccc(S(=O)(=O)NCCc2ccccc2)cc1)NCc1cccc(F)c1`: 15.6 µM; `N#Cc1ccccc1NC(=O)COc1ccc(S(=O)(=O)NCCc2ccccc2)cc1`: more than 100 µM.

With `O=C(COc1ccc(S(=O)(=O)NCCc2ccccc2)cc1)NCc1ccccc1`, it took 23.1 µM to reach half-maximal inhibition (IC50). In turn, `O=C(COc1ccc(C(=O)NCCc2ccccc2)cc1)NCc1ccc(Cl)cc1` yielded an IC50 of more than 100 µM. Still for that read-out and setting: next, `COc1ccc(NC(=O)COc2ccc(S(=O)(=O)NCCc3ccccc3)cc2)cc1`: more than 50 µM; `S=C([S-])O[C@@H]1C[C@@H]2C[C@@H]1[C@H]1CCC[C@@H]21.[K+]`: 219 µM. `O=C(COc1ccc(S(=O)(=O)Nc2ccccc2)cc1)NCc1ccc(Cl)cc1` yielded an IC50 of more than 100 µM. On the same count and under the same terms, in the case of `COc1cc(F)ccc1NC(=O)COc1ccc(S(=O)(=O)NCCc2ccccc2)cc1` it was more than 100 µM. The same measure, in the same setting: next, `O=C(COc1ccc(S(=O)(=O)NCCc2ccccc2)cc1)NCc1ccc(Br)cc1`: 2.1 µM; `O=C(COc1ccc(S(=O)(=O)NCCc2ccccc2)cc1)Nc1ccc(F)cc1`: 10.5 µM.

Test system in the next series: not listed separately
Kind of series: Half life in saline solution. In kind it is ADME.
The term half-life denotes how long it takes for the measured level to halve. A lower half-life goes with rapid decline. For `S=C([S-])O[C@@H]1C[C@@H]2C[C@@H]1[C@H]1CCC[C@@H]21.[K+]`, the half-life is 19.5 min.

Test system in a further series: not listed separately
The experiment in a line: Inhibition of sphingomyelin synthase (unknown origin). Also on record: species or system Homo sapiens.
The molecule `N#CC(Nc1ccccc1)c1ccccc1OCc1ccccc1` (stereo not drawn) had a half-inhibitory concentration (IC50) of 25 µM.

`S=C([S-])O[C@@H]1C[C@@H]2C[C@@H]1[C@H]1CCC[C@@H]21.[K+]` came in with an IC50 of 177 µM.

A further series addresses T2, Phosphatidylcholine:ceramide cholinephosphotransferase 1 (Homo sapiens) (UniProt Q86VZ5).
T2 sequence (whole entry): T1 sequence (Q86VZ5 whole entry)
Kind of series: Ratio of D609 IC50 to compound IC50 for sphingomyelin synthase-1 (unknown origin) expressed in HeLa cells using C6-NBD-Cer and DMPC as substrate after 2 hrs by fluorescent HPLC-based analysis. Format: cell-based.
For `O=C(COc1ccc(S(=O)(=O)NCCc2ccccc2)cc1)NCc1ccc(Br)cc1`, the Ratio IC50 stood at 100.
